Assay outcomes from PubChem.
The list is not random: actives were taken first. Their share in the collection is about 1.3%.
S100A4 MyoIIA: inhibitors of S100A4-myosin IIA peptide binding, primary screen, biochemical, fluorescence polarization, TAMRA-MyoIIA peptide; inhibition, % at 10.7 µM; Protein S100-A4 (Homo sapiens), P26447; 360,000 compounds, 0.14% hits; AID 652163, 2013;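 active = mean inhibition of at least 70% across replicates, with every replicate also reaching that level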
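Compound dosing: one dose per compound; test system: human S100A4 monomer with TAMRA-labelled myosin IIA peptide; probe or stimulus: TAMRA-labelled myosin IIA heavy-chain peptide probe, 5 nM; medium: HEPES buffer with Ca2+, pH 7.2; schedule: 5 min incubation before reading; benchmarks: neutral control DMSO, positive control TFP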
RAD52 anneal inh: RAD52 DNA annealing inhibitors, primary screen, biochemical, FRET, single point, set 2. recombinant RAD52 DNA annealing, FRET fluorescence. inhibition, % at 18.7 µM. 360,000 compounds, 0.46% hits;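 active = every replicate showing at least 50% inhibition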
Target sequence (P43351 whole entry, looked up): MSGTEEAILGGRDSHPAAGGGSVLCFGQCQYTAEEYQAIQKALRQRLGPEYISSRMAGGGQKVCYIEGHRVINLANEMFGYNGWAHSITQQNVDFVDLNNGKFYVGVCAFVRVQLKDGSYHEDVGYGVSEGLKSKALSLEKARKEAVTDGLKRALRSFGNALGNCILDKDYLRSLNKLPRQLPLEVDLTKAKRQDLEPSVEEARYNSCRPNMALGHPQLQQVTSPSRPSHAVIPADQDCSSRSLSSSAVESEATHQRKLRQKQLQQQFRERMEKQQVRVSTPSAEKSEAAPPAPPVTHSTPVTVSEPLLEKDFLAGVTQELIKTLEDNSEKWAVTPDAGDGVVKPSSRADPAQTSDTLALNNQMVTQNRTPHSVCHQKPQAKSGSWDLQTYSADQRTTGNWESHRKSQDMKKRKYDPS
RAD54 branch: inhibitors of human RAD54 branch migration, primary screen, biochemical, fluorescence, single point | RAD54 Holliday junction branch migration, FAM/BHQ fluorescence | inhibition, % at 10.4 µM | 360,000 compounds, 0.14% hits;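 active = mean normalized replicate activity at least 40 and at least half of replicates scoring 40 or more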;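 also: 0% = median of neutral control wells and 100% = median of positive control wells; inhibitors cause a drop in the FAM fluorescence signal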
CASP6 VEID inh: human caspase-6 inhibitors, primary screen, biochemical, VEID-R110 fluorescence, single point, set 2 | P55212 | purified caspase-6, Z-VEID-R110 cleavage fluorescence | inhibition, % at 12.5 µM | 350,000 compounds, 0.53% hits | AID 686996, 2013;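 active = mean inhibition across replicates at least about 35%, with every replicate also reaching that limit, limit read from the data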;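 also: 0% = median of neutral control wells and 100% = no fluorescence left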
Target sequence (P55212 24-179 limits assumed): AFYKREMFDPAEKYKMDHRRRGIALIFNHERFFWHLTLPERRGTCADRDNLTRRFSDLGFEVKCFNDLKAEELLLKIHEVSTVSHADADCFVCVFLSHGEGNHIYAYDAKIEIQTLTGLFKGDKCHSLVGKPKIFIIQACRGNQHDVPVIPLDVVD
Target sequence (P55212 194-293 limits assumed): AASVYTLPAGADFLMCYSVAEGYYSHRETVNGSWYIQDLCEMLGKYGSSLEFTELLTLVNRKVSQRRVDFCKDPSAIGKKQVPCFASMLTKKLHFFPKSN
MLL AF4-AF9 inh: inhibitors of AF4 peptide binding to AF9, primary screen, biochemical, AlphaScreen, biotin-AF4 peptide, FLAG-AF9, single point. Protein AF-9 (Homo sapiens), P42568. inhibition, % at 10 µM. 350,000 compounds, 0.47% hits;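 active = every replicate reaching a set inhibition limit, whatever the replicate mean, cut at about 25% in these data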;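 also: 0% = plate neutral control median and 100% = total signal loss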
Xi reactivation: activators of inactive X chromosome reactivation, primary screen, imaging, XiGFP fibroblasts, GFP high-content imaging, set 2; XiGFP mouse fibroblasts, % GFP-positive cells imaging, 3 d; cells co-treated with 5-aza-dC sensitizer; scaled so ellipticine positive control = 100%; activation, % at 7.58 µM; 360,000 compounds, 0.055% hits;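 active = mean normalized replicate activation at least 10% and every replicate at or above 10%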;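 also: 0% = median of on-plate neutral control wells and 100% = ellipticine 6 µM median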
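System: 68-5-11 XiGFP fibroblast line; Timing: 3 days compound exposure; Compound dosing: one concentration, pinned; Benchmarks: positive control ellipticine, 6 µM final; Buffer or medium: DMEM containing 5-aza-dC.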
Active calls of the source: *; ? = inconclusive; · = no result shown.

SMILES	S100A4 MyoIIA	RAD52 anneal inh	RAD54 branch	CASP6 VEID inh	MLL AF4-AF9 inh	Xi reactivation
Cc1ccc(S(=O)(=O)N(C)C[C@H]2OCCCC[C@@H](C)Oc3ccc(NS(=O)(=O)c4c(C)noc4C)cc3C(=O)N([C@@H](C)CO)C[C@H]2C)cc1	94.2*	-69.7	13.1	-3.0	-1.4	-0.1
CN1CCCCN2[C@@H](CO)[C@@H](c3ccc(C#CC4(O)CCCC4)cc3)[C@@H]2C1	92.0*	-0.8	-5.9	1.7	1.0	0.1
O=C1NC(=S)S/C1=C\C=C\c1ccc([N+](=O)[O-])o1	-8.8	-6.7	5.2	96.1*	7.1	?
CNC[C@H]1OCCCC[C@@H](C)Oc2ccc(NS(=O)(=O)c3ccc(OC)cc3)cc2C(=O)N([C@H](C)CO)C[C@@H]1C	-1.9	12.7	16.1	0.5	-9.2	-0.1
CN(CCc1ccccc1)C(=O)c1ccc(NC(=O)Cc2ccc(NC(=O)C3CCN(C(=O)c4ccccc4)CC3)cc2)cc1	-1.4	-11.4	-6.6	-3.6	31.1*	0.0
N#C[C@H]1[C@H](c2ccc(C3=CCCC3)cc2)[C@@H](CO)N1C(=O)C1CCOCC1	5.6	-19.8	7.4	1.1	-2.7	0.0
O=C(NC1CCC1)[C@@H]1[C@@H](CO)[C@@H]2Cn3c(ccc(-c4ccccc4F)c3=O)[C@@H]2N1Cc1ccncc1	1.0	85.2*	11.3	-1.5	0.8	0.4
C[C@@H]1CN([C@H](C)CO)C(=O)c2cccc(NC(=O)C3CCCCC3)c2O[C@@H]1CN(C)Cc1ccc(Oc2ccccc2)cc1	143.0*	-8.7	-1.8	0.6	6.8	-0.1
COc1c(-c2ccc(O)c(O)c2)oc2cc(O)cc(O)c2c1=O	-0.9	-18.2	20.9	48.4*	-4.1	·
Cc1cc(C)[n+](-c2ccc(Oc3ccccc3)c(S(=O)(=O)[O-])c2)[nH]1	-6.4	-9.8	·	40.7*	-1.7	0.1
COc1cc(N)c2ncccc2c1Br	-1.1	-50.6	-1.0	92.9*	-1.6	0.2
C[C@@H]1CCCCO[C@@H](CN(C)Cc2ccc(C(F)(F)F)cc2)[C@@H](C)CN([C@@H](C)CO)C(=O)c2cc(NC(=O)Nc3cccc4ccccc34)ccc2O1	·	·	-7.8	·	·	0.2
COc1ccc(/C=N/NC(=S)NCCc2ccccc2)cc1	-6.4	-9.6	7.2	-2.1	0.1	0.2
CC(C)(C)c1ccc(OCCNCc2ccccc2)cc1	-1.5	5.9	9.6	-4.9	-4.0	-0.1
CNC[C@H]1OCCCC[C@@H](C)Oc2ccc(NS(=O)(=O)c3ccccc3)cc2C(=O)N([C@H](C)CO)C[C@H]1C	17.0	-6.6	7.5	-1.8	-1.1	0.3
Cc1ccc(NC(=O)c2sc(Cl)nc2C)c(C)c1	·	·	-2.6	·	·	0.0
CC(C)NC(=O)N(C)C[C@@H]1Oc2ccc(NS(C)(=O)=O)cc2C(=O)N(C)C[C@H]1C	·	·	·	·	·	0.3
COc1ccc2c3c(n(C)c2c1)[C@H](CO)N(C(=O)Cc1ccccn1)CC31CN(CC2CCCCC2)C1	6.0	12.8	·	0.1	26.4*	0.1
N=C(N)c1ccc(Cl)cc1	11.0	3.2	·	-0.3	0.3	0.0
COC(=O)[C@H]1[C@H](CO)[C@H]2Cn3c(cccc3=O)[C@H]2N1CC1CCCCC1	10.7	-22.0	3.2	2.9	-3.6	0.0
CC1OC(OC2C(Oc3c(-c4ccc(O)cc4)oc4cc(O)cc(O)c4c3=O)OC(COC3O[C@@H](C)[C@H](O)[C@@H](O)C3O)C(O)C2O)C(O)C(O)C1O (stereo not given in full)	0.5	1.1	-4.8	0.1	0.6	·
C[C@H](CO)N1C[C@H](C)[C@H](CN(C)C)Oc2ccc(NC(=O)Nc3ccc(F)cc3)cc2C1=O	-0.1	12.3	0.8	-1.0	0.3	-1.3
COc1ccc(C[C@H]2CN3C(=NC[C@@H]3Cc3ccc(O)cc3)N2CCNC(=O)c2ccc(C)c(Br)c2)cc1	-7.1	23.1	-2.6	12.2	29.1*	0.0
COc1ccc2c3c(n(C)c2c1)[C@@H](CO)N(Cc1ccc(Cl)cc1)CC31CCN(CC2CC2)CC1	-1.4	14.4	·	0.7	37.0*	0.1
CC1OC(OCC2OC(Oc3c(-c4ccc(O)cc4)oc4cc(O)cc(O)c4c3=O)C(O)C(O)C2O)C(O)C(O)C1O (stereo not given)	-1.6	-4.2	-5.2	54.1*	0.2	·
SMILES	S100A4 MyoIIA	RAD52 anneal inh	RAD54 branch	CASP6 VEID inh	MLL AF4-AF9 inh	Xi reactivation
COc1ccc(NC(=O)NC[C@H]2CC[C@H]3[C@H](CN3Cc3ccccc3C(=O)O)O2)cc1	1.2	54.4*	·	-1.9	16.3	·
O=C(O)c1ccc(N2C(=O)CC(N3CCN(c4cccc(C(F)(F)F)c4)CC3)C2=O)cc1 (stereo not given)	31.1	11.7	1.0	90.2*	-1.2	0.0
COCC#Cc1ccc2c(c1)O[C@@H](CN(C)Cc1ccccn1)[C@@H](C)CN([C@H](C)CO)S2(=O)=O	-1.9	2.3	2.7	-1.6	-0.5	-1.1
CC1CCC2(CC1)NC(=O)N(CC(=O)N1CCN(C(=O)c3ccco3)CC1)C2=O (stereo not given)	3.7	-7.2	1.2	6.6	0.6	0.1
COc1ccccc1CNC(=O)C[C@H]1CC[C@H]2[C@@H](COC[C@H](O)CN2C(=O)Nc2ccccc2)O1	7.1	-22.0	2.7	0.1	-1.1	0.1
COc1ccccc1C#Cc1cnc2c(c1)C(=O)N([C@@H](C)CO)C[C@H](C)[C@@H](CN(C)C(C)=O)O2	6.5	8.5	-2.6	-1.5	-0.8	-2.0
CC(C)(O)c1[nH]c2ccc(C#N)cc2c1C(C)(C)O	-2.7	-10.4	·	-2.4	45.7*	0.0
Cc1noc(C)c1S(=O)(=O)N(C)C[C@@H]1Oc2ccc(NS(C)(=O)=O)cc2C(=O)N([C@H](C)CO)C[C@@H]1C	·	·	·	·	·	0.3
OC[C@@H]1[C@H](c2ccc(C#CC3CCCC3)cc2)[C@H]2CN(CCC(F)(F)F)CCCCN12	-48.8	34.0	14.9	1.7	25.3*	0.0
Cc1ccc(S(=O)(=O)N(C)C[C@H]2OCc3ccccc3-c3ccccc3C(=O)N([C@H](C)CO)C[C@@H]2C)cc1	·	·	·	·	·	0.3
COc1cc(/C=C2\C(=N)N3N=C(S(C)(=O)=O)SC3=NC2=O)ccc1OCCOc1ccccc1C	-1.4	-32.7	-5.8	39.6*	8.4	0.1
